A1 inh: inhibitors of the anti-apoptotic protein A1, read as caspase activation | MEF A1-2A-BIM cells, Caspase-Glo 3/7 luminescence, 3 h; percent of clofoctol response, vehicle zero | caspase activation, % (concentration not given with the values) | 330,000 tested, 0.066% active | AID 2462;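 active = over half of replicate activation scores above 10%, or exactly half above 10 with the replicate mean above 10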
NALP1 yeast inh: NALP1 inhibition | S. cerevisiae NALP1/ASC/caspase-1 growth, X-gal OD620, 72 h | inhibition, % at 10 µM | 280,000 tested, 0.61% active | AID 2071; in the data active = inhibition mostly above about 24%, no sharp cut-off; inactive = mostly below about 32%
MC4R antagonist: antagonists of human melanocortin 4 receptor (MC4R). inhibition, % at 6.5 µM. MC4R-expressing cells, MTII-stimulated cAMP, LANCE TR-FRET. AID 540295. 360,000 tested, 0.48% active;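 active = inhibition above its plate's cutoff, the mean of tested wells on that plate plus 3 SD, cut at about 29% in these data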;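 also: 0% = Melanotan II alone and 100% = Melanotan II plus saturating MCL0020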
Target sequence (P32245 whole entry, looked up): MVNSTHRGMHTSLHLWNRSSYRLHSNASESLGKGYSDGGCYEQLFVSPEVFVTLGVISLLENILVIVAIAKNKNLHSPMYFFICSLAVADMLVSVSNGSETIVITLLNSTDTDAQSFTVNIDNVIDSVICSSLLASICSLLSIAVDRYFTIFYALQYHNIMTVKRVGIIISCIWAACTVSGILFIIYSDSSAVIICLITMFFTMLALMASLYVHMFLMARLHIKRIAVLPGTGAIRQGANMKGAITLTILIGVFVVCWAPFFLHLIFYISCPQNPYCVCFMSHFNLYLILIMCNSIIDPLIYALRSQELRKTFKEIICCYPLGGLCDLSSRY
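System: U2OS-MC4R stable cell line; Technique: Eu-cAMP/anti-cAMP TR-FRET, emission 671 nm; Repeats: single well per compound; Also added: Melanotan II; Dosing: one concentration, 6.5 µM nominal; Schedule: 30-min compound, 1-h challenge, 1-h detection, room temperature.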
Tb MetRS inh: blocks T. brucei methionyl-tRNA synthetase activity | purified T. brucei MetRS, ATP depletion, Kinase-Glo luminescence | inhibition, % at 11.9 µM | 360,000 tested, 0.4% active | AID 624268;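 active = inhibition above a per-plate cutoff of the control wells' mean inhibition plus 3 SD, cut at about 5.5% in these data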;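 also: 0% = DMSO wells median and 100% = median of wells with control inhibitor compound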
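Assay system: T. brucei methionyl-tRNA synthetase, purified | Medium: HEPES buffer with MgCl2, KCl, DTT, spermine, BSA, pyrophosphatase | Compound: 11.9 µM single point | Incubation: 15 min enzyme-compound preincubation, 2 h reaction, 10 min detection, 25 °C | Measured by: Kinase-Glo luciferase luminescence reporting remaining unconsumed ATP | Measure: % inhibition normalized to control-well medians | Replication: Singlicate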
NALP3 yeast inh: blocks the NALP3 inflammasome reconstituted in yeast; inhibition, % at 10 µM; 330,000 tested, 0.39% active; Yeast reconstituted NLRP3/ASC/caspase-1, beta-gal luminescence, 24 h;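 active = inhibition of 50% or more; inactive = inhibition below 50%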;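 also: plate controls were induced DMSO wells for no effect and uninduced yeast grown without galactose for full effect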
MC4R barr agon: activates human MC4R beta-arrestin recruitment; activation, % at 8.9 µM; AID 540308; P32245; U2OS MC4R beta-arrestin complementation, luminescence; percent of melanotan II response, DMSO zero; 360,000 tested, 0.98% active;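 active = activation above a per-plate cutoff, the mean activation of sample wells on that plate plus 3 SD, cut at about 8% in these data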
* = called active by the depositor; x = no result shown. Sampled rows, rich in hits. Any-hit rate of the full collection: about 2.5%.

SMILES	A1 inh	NALP1 yeast inh	MC4R antagonist	Tb MetRS inh	NALP3 yeast inh	MC4R barr agon
Cn1cc(CN2CCC(n3nccc3NC(=O)C3CCCC3)CC2)cn1	1	4	17	0	1	-3
Cc1ccc(NC(=S)NCC2CCCO2)cc1 (centres undefined)	1	33*	9	-2	-1	1
CC(C)(C)C1=CC(=O)C(=O)C(C(C)(C)C)=C1	31*	51*	10	-1	-8	25*
COc1ccc2cc(C3=CCCC3(C)C(=O)O)ccc2c1 (centres undefined)	x	x	11	0	x	-3
COc1ccc(NC(=O)COc2nc(N(C)C)nc(N(C)C)n2)cc1	1	28*	1	-1	20	3
CCCCCc1ccc(OCCOCCn2c[n+](C)c3ccccc32)c(CCCCC)c1	x	14	-8	-1	x	17*
COc1ccc(NC(=O)c2ccc3c(c2)S(=O)(=O)N=C2CCCCCN23)cc1S(N)(=O)=O	x	x	13	0	x	-2
O=C(NCC1OCCc2ccccc21)c1ccc(NC(=O)c2cccc(Br)c2)cc1 (centres undefined)	0	27	16	0	10	9.5*
COc1ccc(CCNC(=O)CSc2nnc3ccc(-c4ccccn4)nn23)cc1OC	0	x	6	0	17	-4
COc1cccc(/C=N/Nc2ccc(Cl)nn2)c1OC	-1	x	10	0	15	-2
CN(C)CCCN(C(=O)c1ccc2c(c1)CCCC2)c1nc2ccc(Cl)cc2s1	0	82*	4	0	33	9.1*
CC(=O)c1c(O)cc(C)n(-c2ccc(F)cc2)c1=O	0	29*	-5	0	10	-1
O=C(Cn1cc(C(F)(F)F)ccc1=O)N/N=C/c1ccc(O)cc1	1	11	21	0	-4	1
CCCCCCc1cc2cc(C(=O)OCC)c(=O)oc2cc1O	0	7	0	-1	-5	1
COC(=O)[C@H](Cc1ccccc1)NC(=O)C1(OC(C)=O)CC(OC(C)=O)C(OC(C)=O)C(OC(C)=O)C1 (some centres undefined)	0	6	3	-1	7	-1
CC(=O)c1ccc(Nc2cc(C)nc3ccccc23)cc1	0	-1	8	0	5	-4
CC(C)CN(Cc1cc(=O)oc2cc(-c3ccccc3)c(O)cc12)CC(C)C	-1	14	12	1	14	11*
O=C(c1ccco1)N1CCN(C(=O)c2ccc(CS(=O)c3ccc(F)cc3)o2)CC1 (centres undefined)	0	44*	-3	0	13	-2
CCOC(=O)CSc1nnc(-c2cccs2)n1-c1ccccc1	0	10	7	-1	-5	-1
CCCNC(=O)c1cc(C2CCCN(C(=O)c3ccc4ccccc4c3)C2)on1 (centres undefined)	x	x	7	0	x	1
COc1ccc(CC(=O)OC(C)CN2CCOCC2)cc1 (centres undefined)	1	29*	13	0	18	0
COc1ccc(CCn2c(-c3ccc(Cl)cc3)n[nH]c2=S)cc1OC	0	33*	5	0	18	-3
COc1ccc(CCC(=O)OCC(=O)NCc2ccc(OC)c(OC)c2)cc1OC	1	x	1	0	8	-1
O=C(NCc1ccccc1CN1CCOCC1)c1ccc(-n2cccn2)cc1	1	x	7	0	19	0
CCOC(=O)c1[nH]c(C)c(C(=O)OCC(=O)N2CCc3ccccc32)c1C	-2	-11	-6	-1	4	8.5*
SMILES	A1 inh	NALP1 yeast inh	MC4R antagonist	Tb MetRS inh	NALP3 yeast inh	MC4R barr agon
O=C(COc1ccc2c(c1)CCC2)NCc1cccc(Cl)c1	0	42	7	0	17	0
C=CCn1c(=NC(=O)c2cc(-c3cccs3)nc3ccccc23)sc2cc(S(N)(=O)=O)ccc21	-1	32	1	0	8	-4
Cc1ccc2c(=O)cc(C(F)F)oc2c1	-1	41*	1	-1	2	-2
O=C(NC1CCCCC1)C(C1CC1)n1c(=O)c(-c2ccccc2)nc2ccccc21 (centres undefined)	x	x	x	-1	x	x
COc1ccc(C(CNC(=O)Cc2c(F)cccc2Cl)N2CCCCC2)cc1 (centres undefined)	-1	23*	-3	-1	5	1
COc1cccc(CC(CC(=O)O)C(=O)Nc2cc(C)ccc2C)c1 (centres undefined)	0	18	20	0	6	0
CCOc1ncccc1C(=O)OCC(=O)N(CC(C)C)c1c(N)n(Cc2ccccc2)c(=O)[nH]c1=O	-1	x	9	0	10	-2
COC(=O)CCC(=O)Nc1ccc(Cl)c(Cl)c1	0	5	0	-1	10	-2
O=C(O)c1ccccc1-c1nc2cc(Cl)ccc2c(=O)n1O	0	-11	1	-1	15	-2
CCOc1ccc(Nc2oc(-c3ccco3)nc2C#N)cc1	0	8	9	2	29	2
CNC(=O)CN1C(=O)CSc2ncccc21	0	41*	-2	0	-2	1
O=C(NCCCN1CCOCC1)c1ccc(/C=C2\Oc3ccccc3N(Cc3ccccc3F)C2=O)cc1	1	16	4	0	9	8.9*
COc1ccc(CCNC(=O)CN(c2ccccc2OC)S(C)(=O)=O)cc1	1	30*	4	-1	2	0
CC(=O)Nc1cc(-c2ccc(C(=O)N3CCOCC3)cc2)cn2c(-c3cccc(C(F)(F)F)c3)cnc12	x	x	20	0	x	5
COc1cc(NC(C)CCCN)c2ncccc2c1Oc1ccccc1 (centres undefined)	-1	58*	-7	-1	4	-1
C/C(CC(=O)Nc1ccccn1)=N\NC(=O)c1cccc(C)c1	0	2	34*	0	10	1
C=CCNc1ncnc2c1cnn2-c1ccc(Cl)cc1	-6	14	11	0	21	-1
O=C(NCCc1ccccc1)c1ccc2c(c1)S(=O)(=O)N=C1CCCCCN12	-1	x	-1	0	-2	-2
COCc1ccc(C(=O)Nc2ccc(C(=O)O)cc2)o1	-1	x	0	-1	1	-1
Cn1c(=O)c(C(=O)Nc2cnccn2)c(O)c2ccccc21	x	21	x	x	x	x
CSc1cccc(NC(=O)NNC(=O)C2CCN(S(=O)(=O)N(C)C)CC2)c1	0	31	-1	0	1	-2

Compound activity as filed in PubChem.
